Assay results: PubChem BioAssay AID623895 (Broad Institute, 2012)
Active and inactive are the calls of the source.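 How the source made its calls: active means compounds with an ATP-loss curve whose half-maximal dose stays within twice the top dose, in every run; inconclusive means mixed run calls, weak flat effects or poor fits; inactive means the rest, including opposite-direction effects.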

Experiment: cytotoxicity in ldlA[mSR-BI] CHO cells, dose response, cytotoxicity control for SR-BI HDL uptake inhibitor project, cell-based, 24 h, ATP luminescence, dry powder, set 6 (AID 623895)
Conditions: ldlA[mSR-BI] CHO cells viability, ATP luminescence, 24 h; at 35 µM (top of the series)
How it was run: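 Material: ldlA[mSR-BI] cells; Input: 4,000 cells per well; Measured by: cell Titer Glo luminescence reporting cellular ATP; Schedule: 24 h at 37 °C, read after 10 min; Dosing: Eight-point compound dose series.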

Row | SMILES | activity change, negative = cytotoxicity
1 | C[C@@H]1CN([C@@H](C)CO)C(=O)Cc2cc(N(C)C)ccc2O[C@@H]1CN(C)Cc1ccc(C(=O)O)cc1 | 4.97% (inactive)
2 | C[C@@H]1CN([C@H](C)CN)C(=O)c2cc(NC(=O)Cc3cn(C)c4ccccc34)ccc2O[C@H]1CN(C)S(=O)(=O)c1ccc(Cl)cc1 | -0.334% (inactive)
3 | COCC(=O)N1CCc2cc(-c3csc(NC(=O)c4cc(OC)cc(OC)c4)n3)ccc21 | 3.3% (inactive)
4 | C[C@@H]1CN([C@@H](C)CO)C(=O)c2cc(NC(=O)Cc3cn(C)c4ccccc34)ccc2O[C@H]1CN(C)S(=O)(=O)c1ccc(Cl)cc1 | -25.3% (inactive)
5 | C[C@@H]1CN([C@H](C)CO)C(=O)c2cc(NC(=O)Cc3cn(C)c4ccccc34)ccc2O[C@H]1CN(C)C | 6.87% (inactive)
6 | Cc1ccc(OCc2cc(C(=O)N3CCCC(O)C3)no2)cn1 (configuration not stated) | -19.7% (inactive)
7 | C[C@@H]1CN([C@H](C)CO)C(=O)c2cc(NC(=O)Cc3cn(C)c4ccccc34)ccc2O[C@H]1CN(C)Cc1ccc(C(=O)O)cc1 | -1% (inactive)
8 | C[C@H](C(=O)NC1CCCC1)N(C(=O)Cn1nnc(-c2ccc3c(c2)OCO3)n1)C1CCCCC1 | -16.5% (inactive)
9 | CNC[C@@H]1Oc2ccc(NC(=O)Cc3cn(C)c4ccccc34)cc2C(=O)N([C@H](C)CO)C[C@H]1C | 14.8% (inactive)
10 | COc1ccc(CN(C)C[C@@H]2Oc3ccc(NC(=O)CCCN(C)C)cc3C(=O)N([C@H](C)CO)C[C@H]2C)cc1 | 12.2% (inactive)
11 | C[C@@H]1CN([C@H](C)CO)C(=O)c2cc(NC(=O)Cc3cn(C)c4ccccc34)ccc2O[C@H]1CN(C)C(=O)Nc1ccc2c(c1)OCO2 | 7.49% (inactive)
12 | O=C(C[C@H]1CC[C@H](NC(=O)CC2CC2)[C@@H](CO)O1)NCc1ccc(Cl)cc1 | -5.27% (inactive)
13 | C[C@@H]1CN([C@@H](C)CO)C(=O)Cc2cc(NS(C)(=O)=O)ccc2O[C@@H]1CN(C)Cc1ccc(C(F)(F)F)cc1 | -12.8% (inactive)
14 | C[C@@H]1CN([C@H](C)CO)C(=O)c2cc(NC(=O)c3ccncc3)ccc2O[C@H]1CN(C)S(=O)(=O)c1ccc(Cl)cc1 | 4.97% (inactive)
15 | C[C@@H]1CN([C@H](C)CO)C(=O)Cc2cc(NC(=O)Cc3cn(C)c4ccccc34)ccc2O[C@H]1CN(C)S(=O)(=O)c1ccc(F)cc1 | -0.321% (inactive)
16 | C[C@@H]1CN([C@H](C)CO)C(=O)c2cc(NC(=O)CCCCCC(=O)Nc3ccccc3N)ccc2O[C@H]1CN(C)S(=O)(=O)c1ccc(Cl)cc1 | -0.144% (inactive)
17 | C[C@@H]1CN([C@H](C)CO)C(=O)c2cc(NS(=O)(=O)c3cccs3)ccc2O[C@H]1CN(C)S(=O)(=O)c1ccc(Cl)cc1 | 1.79% (inactive)
18 | C[C@@H]1CN([C@H](C)CO)C(=O)c2cc(NS(=O)(=O)c3ccc(F)cc3)ccc2O[C@H]1CN(C)S(=O)(=O)c1ccc(Cl)cc1 | -2.92% (inactive)
19 | O=C(O)CC(C(=O)Nc1cccc(C(F)(F)F)c1)C1CCCO1 (configuration not stated) | -9.62% (inactive)
20 | C[C@@H]1CN([C@H](C)CO)C(=O)c2cc(NC(=O)Cc3cn(C)c4ccccc34)ccc2O[C@H]1CN(C)Cc1ccncc1 | -16.9% (inactive)
21 | C[C@H]1CN([C@@H](C)CO)C(=O)c2cc(NC(=O)Cc3cn(C)c4ccccc34)ccc2O[C@@H]1CN(C)S(=O)(=O)c1ccc(Cl)cc1 | -20.1% (inactive)

Row | SMILES | activity change, negative = cytotoxicity
22 | C[C@@H]1CN([C@H](C)CO)C(=O)c2cc(NC(=O)Cc3cn(C)c4ccccc34)ccc2O[C@H]1CN(C)C(=O)Nc1ccc(F)cc1 | -16.3% (inactive)
23 | C[C@H]1CN([C@@H](C)CO)C(=O)c2cc(NC(=O)Cc3cn(C)c4ccccc34)ccc2O[C@H]1CN(C)S(=O)(=O)c1ccc(Cl)cc1 | -23.6% (inactive)
24 | C[C@@H]1CN([C@H](C)CO)C(=O)c2cc(NC(=O)C3CCCCC3)ccc2O[C@H]1CN(C)C(=O)c1ccc(Cl)cc1 | -24.6% (inactive)
25 | C[C@@H]1CN([C@H](C)CO)C(=O)c2cc(NC(=O)Nc3ccc(C(F)(F)F)cc3)ccc2O[C@H]1CN(C)S(=O)(=O)c1ccc(Cl)cc1 | -31.8% (inactive)
26 | Cc1noc(C)c1S(=O)(=O)N(C)C[C@H]1Oc2c(NC(=O)c3nc4ccccc4s3)cccc2C(=O)N([C@H](C)CO)C[C@H]1C | -8.36% (inactive)
27 | Cc1ccccc1-c1ccc2c(c1)O[C@H](CN(C)C(=O)Nc1ccc(F)cc1)[C@H](C)CN([C@H](C)CO)S2(=O)=O | -28.5% (inactive)
28 | COc1ccc(NC(=O)N(C)C[C@@H]2Oc3ccc(NC(=O)Cc4cn(C)c5ccccc45)cc3C(=O)N([C@H](C)CO)C[C@H]2C)cc1 | 13.1% (inactive)
29 | COc1ccc(S(=O)(=O)N(C)C[C@@H]2Oc3ccc(NC(=O)Cc4cn(C)c5ccccc45)cc3C(=O)N([C@H](C)CO)C[C@H]2C)cc1 | -20.3% (inactive)
30 | CO[C@H]1CN(C)C(=O)c2cc(NC(=O)c3ccccc3F)ccc2OC[C@@H](C)N(C(C)=O)C[C@@H]1C | 1.07% (inactive)
31 | CC(=O)Nc1ccc(Cl)c(C(=O)Nc2ccc(N3CCN(C(=O)OC(C)(C)C)CC3)cc2)c1 | -29.2% (inactive)
32 | Cc1ccc(S(=O)(=O)N(C)C[C@@H]2Oc3ccc(NC(=O)Cc4cn(C)c5ccccc45)cc3C(=O)N([C@H](C)CO)C[C@H]2C)cc1 | -12.8% (inactive)
33 | C[C@@H]1CN([C@H](C)CO)C(=O)c2cc(NC(=O)Cc3cn(C)c4ccccc34)ccc2O[C@H]1CN(C)Cc1ccc(C(=O)Nc2ccccc2N)cc1 | -12.9% (inactive)
34 | CC(C)NC(=O)Nc1ccc2c(c1)C(=O)N([C@H](C)CO)C[C@@H](C)[C@H](CN(C)S(=O)(=O)c1ccc(Cl)cc1)O2 | 3.09% (inactive)
35 | C[C@@H]1CN([C@H](C)CO)C(=O)c2cc(NC(=O)Cc3cn(C)c4ccccc34)ccc2O[C@H]1CN(C)S(=O)(=O)c1ccccc1 | -5.11% (inactive)
36 | CO[C@@H]1CN(C)C(=O)c2ccc(NC(=O)C3CC3)cc2OC[C@@H](C)N(Cc2ccncc2)C[C@H]1C | -2.35% (inactive)
37 | C[C@@H]1CN([C@H](C)CO[Si](C)(C)C(C)(C)C)C(=O)c2cc(NC(=O)C3CCCCC3)ccc2O[C@H]1CN(C)C(=O)c1ccc(Cl)cc1 | -16.8% (inactive)
38 | C[C@@H]1CN([C@H](C)CO)C(=O)c2cc(N(C)C)ccc2O[C@H]1CN(C)S(=O)(=O)c1ccc(Cl)cc1 | -23.7% (inactive)
39 | Cc1noc(C)c1S(=O)(=O)Nc1ccc2c(c1)C(=O)N([C@H](C)CO)C[C@@H](C)[C@H](CN(C)S(=O)(=O)c1ccc(Cl)cc1)O2 | -15.6% (inactive)
40 | C[C@H](CO)N1C[C@H](C)[C@H](CN(C)S(=O)(=O)c2ccc(Cl)cc2)Oc2ccc(NC(=O)Cc3cn(C)c4ccccc34)cc2C1=O | -19.8% (inactive)
41 | C[C@@H]1CN([C@H](C)CO)C(=O)c2cc(NC(=O)CCC(F)(F)F)ccc2O[C@H]1CN(C)S(=O)(=O)c1ccc(Cl)cc1 | -19.4% (inactive)
42 | C[C@@H]1CN([C@H](C)CO)C(=O)c2cc(NC(=O)C3CCOCC3)ccc2O[C@H]1CN(C)S(=O)(=O)c1ccc(Cl)cc1 | -5.21% (inactive)
